ChEMBL document CHEMBL3399930, “Rat hormone sensitive lipase inhibition by cyclipostins and their analogs” (Bioorg Med Chem, 2015)

What was measured:
[1] = biological target: T1, Hormone-sensitive lipase (Rattus norvegicus, UniProt P15304); assay: Inhibition of rat hormone sensitive lipase assessed as oleic acid release from [3H]triolein by scintillation counting
T1 sequence (P15304 whole entry): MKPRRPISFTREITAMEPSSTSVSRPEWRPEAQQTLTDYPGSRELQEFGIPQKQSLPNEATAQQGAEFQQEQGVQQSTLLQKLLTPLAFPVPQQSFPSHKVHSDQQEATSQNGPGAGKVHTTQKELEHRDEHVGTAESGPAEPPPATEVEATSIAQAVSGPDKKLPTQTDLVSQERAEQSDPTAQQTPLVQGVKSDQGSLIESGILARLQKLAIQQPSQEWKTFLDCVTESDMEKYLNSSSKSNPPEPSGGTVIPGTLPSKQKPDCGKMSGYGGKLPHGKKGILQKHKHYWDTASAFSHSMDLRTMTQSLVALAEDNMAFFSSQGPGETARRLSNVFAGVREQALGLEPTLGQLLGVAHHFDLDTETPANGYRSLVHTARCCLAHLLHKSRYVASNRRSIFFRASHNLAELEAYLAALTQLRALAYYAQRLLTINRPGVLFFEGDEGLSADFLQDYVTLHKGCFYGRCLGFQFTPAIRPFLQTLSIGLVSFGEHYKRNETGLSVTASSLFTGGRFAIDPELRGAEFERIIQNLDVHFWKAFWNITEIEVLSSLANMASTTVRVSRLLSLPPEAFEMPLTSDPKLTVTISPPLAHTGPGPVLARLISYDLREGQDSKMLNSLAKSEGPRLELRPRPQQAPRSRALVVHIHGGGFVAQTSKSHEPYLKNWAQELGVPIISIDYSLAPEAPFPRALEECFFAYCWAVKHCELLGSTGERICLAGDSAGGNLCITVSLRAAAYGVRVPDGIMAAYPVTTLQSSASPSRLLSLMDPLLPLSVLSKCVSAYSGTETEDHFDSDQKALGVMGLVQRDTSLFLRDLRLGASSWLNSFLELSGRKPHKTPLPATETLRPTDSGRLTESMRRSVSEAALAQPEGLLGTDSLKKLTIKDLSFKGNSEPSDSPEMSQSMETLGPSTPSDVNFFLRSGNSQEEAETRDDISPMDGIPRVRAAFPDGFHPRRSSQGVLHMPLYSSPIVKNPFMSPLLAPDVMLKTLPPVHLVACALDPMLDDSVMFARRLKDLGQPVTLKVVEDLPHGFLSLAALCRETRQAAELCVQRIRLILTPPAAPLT
Outline: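 His-tagged rat HSL expressed in baculovirus-infected Sf9 cells, Ni-NTA purified. Enzyme (20–100 nM) preincubated 30 min on ice with inhibitor-containing PC/PI liposomes, no triolein. Substrate: liposomes of 200 μM PC/PI (3:1 w/w) with 500 μM triolein plus 3H-triolein. Buffer: 25 mM Tris, 150 mM NaCl, 0.2 mM EDTA, 1 mM β-mercaptoethanol, pH 7.4, with 0.2% BSA. Run at 37°C. Samples taken every 10 min (6–8 points), oleate extracted and counted. IC50 is the inhibitor level giving 50% activity, in triplicate.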

[2] = biological target: T1, Hormone-sensitive lipase; assay: Irreversible inhibition of rat hormone sensitive lipase assessed as relative residual activity by kinetic analysis
Outline: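 Recombinant His-tagged rat HSL, no preincubation, added directly at 37°C to liposomes containing both [3H]triolein and inhibitor, at several inhibitor concentrations. Samples every 3–5 min over 30 min. Released oleic acid extracted and measured by scintillation. Residual activity versus inhibitor concentration and time fitted to an irreversible inactivation scheme (k-2 ≈ 0) to obtain binding and inactivation constants.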

SMILES | IC50 [1] | Ki [2]
CCCCCCCCCCCCCCCCO[P@]1(=O)OC[C@H]2COC(=O)C2=C(C)O1 (relative stereo) | 0.42 µM | 
CCCCCCCCCCCCCCCCO[P@]1(=O)CC[C@@H]2COC(=O)C2=C(C)O1 (racemic) | 6.9 µM | 
CCCCCCCCCCCCCCCCCC[C@H]1CC[P@@](=O)(OC)OC(C)=C1C(=O)OC (relative stereo) | 27 µM | 
CCCCCCCCCCCCCCCCO[P@]1(=O)CC[C@H]2COC(=O)C2=C(C)O1 (racemic) | 0.36 µM | 
CCCCCCCCCCCCCCCCOP1(=O)OC(C)=C(C(=O)OC)CCC1(F)F (stereo not given) | > 100 µM | 
CCCCCCCCCCCCCCCCO[P@]1(=O)OC[C@@H]2COC(=O)C2=C(C)O1 (relative stereo) | 0.025 µM | 40 nM
CCCCCCCCCCCCCCCO[P@]1(=O)CC[C@@H]2COC(=O)C2=C(C)O1 (racemic) | 0.45 µM | 
CO[P@]1(=O)OC[C@@H]2COC(=O)C2=C(C)O1 (relative stereo) | > 100 µM | 
CCCCCCCCCCCCCCCO[P@]1(=O)CC[C@H]2COC(=O)C2=C(C)O1 (racemic) | 0.47 µM | 
CCCCCCCCCCCCCCCC[C@@H]1CC[P@@](=O)(OC)OC(C)=C1C(=O)OC (relative stereo) | 60 µM | 
CCCCCCCCCCCCCCCCCC[C@@H]1CC[P@@](=O)(OC)OC(C)=C1C(=O)OC (relative stereo) | > 100 µM | 
CCCCCCCCCCCC[C@H]1CC[P@@](=O)(OC)OC(C)=C1C(=O)OC (relative stereo) | 13.5 µM | 
CO[P@]1(=O)OC[C@H]2COC(=O)C2=C(C)O1 (relative stereo) [CYCLOPHOSTIN] | > 100 µM | 
CCCCCCCCCCCC[C@@H]1CC[P@@](=O)(OC)OC(C)=C1C(=O)OC (relative stereo) | 35 µM | 
CCCCCCCCCCCCCCCCOP1(=O)OCCC(C(=O)OC)=C(C)O1 (stereo not given) | 0.06 µM | 
CCCCCCCCCCCCCCCC[C@H]1CC[P@@](=O)(OC)OC(C)=C1C(=O)OC | 10 µM | 
CCCCCCCCCCCCCCCO[P@]1(=O)OC[C@H]2COC(=O)C2=C(C)O1 (racemic) | 0.075 µM | 
CCCCCCCCCCCCCCCO[P@]1(=O)OC[C@@H]2COC(=O)C2=C(C)O1 (racemic) | 0.9 µM | 
CO[P@@]1(=O)CC[C@H]2COC(=O)C2=C(C)O1 (relative stereo) | 100 µM | 
